This data set in a line: Toxicity liver stage against HepG2, at 10uM. Format: cell-based. Details: test concentration 10 uM, cell line HepG2-A16-CD81EGFP. Particulars: human, HepG2-A16-CD81EGFP cells; read-out: INHIBITION
Summed up:
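Uninfected HepG2-A16-CD81EGFP cells, 3 × 10^3 per well, 1536-well, plated on prespotted compound at 10 μM final, parasite-free screening media added to match infected plates; puromycin 10 μM positive, DMSO 0.5% negative; run in parallel with 48 h PbLuc assay at 37 °C, 5% CO2; viability by CellTiter-Glo luminescence, normalized to controls.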

Molecules are shown by their SMILES.

The values that follow come from ChEMBL document CHEMBL4513216, “Probing the Open Global Health Chemical Diversity Library for Multistage-Active Starting Points for Next-Generation Antimalarials” (ACS Infect Dis, 2020).

Take `C[S+]([O-])c1ccc(NC(=O)Cc2cccnc2)cc1F` (centres undefined): the cytotoxicity at 10 µM was -4.26%.
Regarding `CC(CN1CCOC1=O)NC(=O)c1cccc(C#N)c1` (centres undefined), the cytotoxicity at 10 µM was -8.37%.
`CC(C)COC(=O)N1CCCN(C(C)c2nnc(CC(C)C)o2)CC1` (centres undefined): the cytotoxicity at 10 µM was found to be 8.69%.
On to `c1cc(-c2ccc3nc(C4CCN(CC5CC5)CC4)nn3c2)cs1`, for which the cytotoxicity at 10 µM was -12.2%.
With `CCc1nc2n(n1)CC(NCc1noc(-c3ccc(C)cc3)n1)CC2` (centres undefined) the figure was -4.26%; with `COc1ccccc1Oc1ncccc1CNC(=O)C(O)C(F)(F)F` (centres undefined), -3.37%; with `CCc1nc2n(n1)CC(NCc1cnc(-c3ccccc3)nc1)CC2` (centres undefined), 0.702%.
With `COc1ccc(S(=O)(=O)NCCn2cnc(C)cc2=O)cc1C` the figure was 7.69%.
For the molecule `CCc1nc(C)c(C(=O)N2CCNCC2C(=O)NCc2ccncc2)o1` (centres undefined), the cytotoxicity at 10 µM was -3.64%.
As to `COCC(=O)N1C[C@H]2CC[C@@]3(N=C(c4ccccc4)NC3=O)[C@H]2C1`, the cytotoxicity at 10 µM came to 3.83%.
The value for `Fc1cccc(N2CCCC3(C2)CN(c2cnccn2)CCO3)c1` (centres undefined) was 8.49%; that for `COc1cccc(CN(C)C(=O)CCC(=O)c2ccc(Cl)cc2)c1OC` was -1.1%; that for `CCO[C@@H]1CC[C@H]2[C@H]1OCCN2CC1CCC1` was 11.2%.
The value for `Cc1nc(CN(C)C2CCN(Cc3cnc(C)s3)C2)no1` (centres undefined) was -4.8%.
With `O=C(c1ccco1)N1CC[C@H]2[C@H]1CCN2CC1CCOCC1` the figure was 5.12%; with `O=S(=O)(C1CC1)N1CCc2ncc(Cn3cccn3)n2CC1`, 9.58%.
For the molecule `NC(=O)N1CCC2(CC1)CN(Cc1cccnc1)C(=O)CO2`, the cytotoxicity at 10 µM was determined as 3.63%.
On to `COCCCNC(=O)CN(C)C(=O)c1cc2cc(C)ccc2nc1C`, for which the cytotoxicity at 10 µM was -10.2%.
With `Cc1ccccc1N1CC2(CCN(S(=O)(=O)c3ccccc3)C2)CC1=O` (centres undefined) the figure was 6.24%; with `CSCCc1c(-c2ccccc2)ncn1CCNc1cccnc1`, 5.29%; with `Cc1oc(CNC(=O)Cc2cccc(OC(F)F)c2)cc1C(=O)O`, 7.04%.
With `CCOC(=O)[C@@H]1[C@@H](c2ccccc2)CN2CCN(S(C)(=O)=O)C[C@H]12` the figure was 0.227%.
With `O=C(N[C@@H]1CN(Cc2cccs2)[C@@H]2CCCO[C@@H]21)c1cscn1` the figure was -4.6%; with `CCNC(=O)NC[C@H]1Cn2c(-c3ccccc3)cnc2CO1`, -2.12%.
Take `FC(F)(F)c1nnc2n1CCN(c1nc(C3CC3)ns1)C2`: the cytotoxicity at 10 µM was 8.21%.
The value for `O=C(c1n[nH]c2c1CCC2)N1CCCC1c1nc(-c2ccccc2)no1` (centres undefined) was 6.43%.
For `CC(C)c1noc(CCCC(=O)N2CCN(Cc3ccncc3)CC2)n1`, the cytotoxicity at 10 µM was -6.59%.
For `CCN1C(=O)CC(c2cnn(C)c2)C12CCN(C(=O)c1ccoc1)CC2` (centres undefined), the cytotoxicity at 10 µM was determined as 9.61%.
In the case of `O=C(O)c1ccc2[nH]cc(CN3CCCC3)c2c1`, the cytotoxicity at 10 µM was -2.66%.
With `COc1cccc(CN2CCC(c3nn(CCN)c4nccnc34)C2)c1` (centres undefined) the figure was -24.7%.
With `COCc1nn(C)c2c1CN(C(=O)c1ccno1)CC2` the figure was 12.7%; with `CC(C)(C)c1csc(C2CCCCN2C(=O)CCn2cncn2)n1` (centres undefined), -4.34%.
`Cn1cc(C2CCCN2CC(=O)N(CCC#N)Cc2ccco2)cn1` (centres undefined): the cytotoxicity at 10 µM is -6.18%.
With `c1cncc(CN2CCCCC2c2ccc(Nc3cnccn3)nc2)c1` (centres undefined), the cytotoxicity at 10 µM was found to be 4.41%.
In the case of `COCCN(CCOC)C(=O)NC1CCCCC1`, the cytotoxicity at 10 µM was -0.655%.
Take `Cc1cc(NC(=O)CNC(C)(C)c2ccccc2)on1`: the cytotoxicity at 10 µM was -8.18%.
With `CCOc1ccc(N(C)Cc2nc(C)c(C)o2)cc1` the figure was 19.9%; with `O=S(=O)(C1CC1)N1CCOC2(COCCN(c3ncccn3)C2)C1` (centres undefined), 8.55%.
Take `COCCO[C@@H]1CCN(C(=O)c2occc2C)[C@H]1Cc1cnn(C)c1`: the cytotoxicity at 10 µM amounted to 5.1%.
